How the values were obtained:
Cavia porcellus [1] = species on record: Cavia porcellus; experiment: Nagative chronotropic activity was expressed as percent changes in atrial rate on guinea pig spontaneously beating isolated right atrium at 10 e-5 M; assay type: functional, Cardiac atrium
Cavia porcellus [2] = species on record: Cavia porcellus; experiment: Negative chronotropic activity was calculated from log concentration/response curves; assay type: functional
Cavia porcellus [3] = species on record: Cavia porcellus; experiment: Nagative inotropic activity was expressed as percent changes in developed tension in isolated guinea pig left atrium at 10 e-5 M; assay type: functional, Cardiac atrium
How it was run: (§1)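 Isolated guinea pig left atrium, electrically driven at 1 Hz. Developed tension measured at 10⁻⁵ M and given as percent change from control, mean ±SEM, n = 5-6.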

Cavia porcellus [4] = species on record: Cavia porcellus; experiment: Inhibition concentration of vasodilation was calculated from log concentration/response curves; assay type: functional
How it was run: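 K⁺-depolarized guinea pig aortic strips, calcium-induced contraction. Potency is from log concentration/response curves by Litchfield–Wilcoxon probit analysis, n = 6-8.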

Cavia porcellus [5] = species on record: Cavia porcellus; experiment: Negative inotropic activity was calculated from log concentration/response curves; assay type: functional
How it was run: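 Guinea pig left atrium driven at 1 Hz; decrease in developed tension measured. Potency is from log concentration/response curves by Litchfield–Wilcoxon probit analysis, n = 6-8.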

Cavia porcellus [6] = species on record: Cavia porcellus; experiment: Percent inhibition of calcium-induced contraction on K+ -depolarized guinea pig aortic strips at 10 e-4 M; assay type: functional, Aorta
How it was run: (§2)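 Guinea pig aortic strips depolarized with K⁺ and contracted by calcium. Inhibition of the calcium-induced contraction measured at 10⁻⁴ M, mean ±SEM, n = 6-7.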

Cavia porcellus [7] = species on record: Cavia porcellus; experiment: Percent inhibition of calcium-induced contraction on K+ -depolarized guinea pig aortic strips at 10E-4 M; assay type: functional, Aorta; how it was run: as §2
Cavia porcellus [8] = species on record: Cavia porcellus; experiment: Nagative inotropic activity was expressed as percent changes in developed tension in isolated guinea pig left atrium at 10E-5 M; assay type: functional, Cardiac atrium; how it was run: as §1
Cavia porcellus [9] = species on record: Cavia porcellus; experiment: Nagative chronotropic activity was expressed as percent changes in atrial rate on guinea pig spontaneously beating isolated right atrium at 10E-5 M; assay type: functional, Cardiac atrium

In the case of `COc1ccc(CCN(C)CCCC(C#N)(c2ccc(OC)c(OC)c2)C(C)C)cc1OC` (stereo not drawn), the Change (Cavia porcellus [1]) is reported as 94%, the ED30 (Cavia porcellus [2]) is reported as 70 nM and the Change (Cavia porcellus [3]) is reported as 84%. For the same molecule, the IC50 (Cavia porcellus [4]; Cavia porcellus) was 380 nM and the ED50 (Cavia porcellus [5]) was 610 nM.

`COc1ccc(CCN(C)C2CCCC(C(C#N)(c3ccc(OC)c(OC)c3)C(C)C)C2)cc1OC` (stereo in doubt; 2a) gave a Change (Cavia porcellus [1]) of 78%, an ED30 (Cavia porcellus [2]) of 75 nM and a Change (Cavia porcellus [3]) of 84%. It also gave an ED50 (Cavia porcellus [5]) of 100 nM and an Inhibition (Cavia porcellus [6]) of 37%.

In the case of `COc1ccc(CCN(C)C2CCCC(C(C#N)(c3ccc(OC)c(OC)c3)C(C)C)C2)cc1OC` (stereo in doubt; 2b), the Change (Cavia porcellus [1]) is reported as 93%, the ED30 (Cavia porcellus [2]) is reported as 230 nM and the Change (Cavia porcellus [3]) is reported as 75%. The ED50 (Cavia porcellus [5]) was 1300 nM and the Inhibition (Cavia porcellus [6]) was 30%.

Work on `COc1ccc(CCN(C)C2CCCC(C(C#N)(c3ccc(OC)c(OC)c3)C(C)C)C2)cc1OC` (stereo in doubt; 2c) yielded a Change (Cavia porcellus [1]) of 89%, an ED30 (Cavia porcellus [2]) of 1300 nM and a Change (Cavia porcellus [3]) of 86%. For the same molecule, the IC50 (Cavia porcellus [4]) was 18000 nM, the ED50 (Cavia porcellus [5]) was 60 nM and the Inhibition (Cavia porcellus [6]) was 49%.

Work on `COc1ccc(CCN(C)C2CCCC(C(C#N)(c3ccc(OC)c(OC)c3)C(C)C)C2)cc1OC` (stereo in doubt; 2d) yielded a Change (Cavia porcellus [1]) of 75%, an ED30 (Cavia porcellus [2]) of 420 nM and a Change (Cavia porcellus [3]) of 74%. The IC50 (Cavia porcellus [4]; Cavia porcellus) was 10000 nM, the ED50 (Cavia porcellus [5]) was 200 nM and the Inhibition (Cavia porcellus [6]) was 58%.

`COc1ccc(CCNC2CCCC(C(C#N)(c3ccc(OC)c(OC)c3)C(C)C)C2)cc1OC` (stereo in doubt; 7a) gave an ED30 (Cavia porcellus [2]) of 2400 nM, an Inhibition (Cavia porcellus [7]) of 62% and an IC50 (Cavia porcellus [4]) of 17000 nM. For the same molecule, the Change (Cavia porcellus [8]) was 82%, the ED50 (Cavia porcellus [5]) was 900 nM and the Change (Cavia porcellus [9]) was 78%.

Work on `COc1ccc(CCNC2CCCC(C(C#N)(c3ccc(OC)c(OC)c3)C(C)C)C2)cc1OC` (stereo in doubt; 7b) yielded an ED30 (Cavia porcellus [2]) of 60 nM, an Inhibition (Cavia porcellus [7]) of 35% and a Change (Cavia porcellus [8]) of 74%. It also gave an ED50 (Cavia porcellus [5]) of 110 nM and a Change (Cavia porcellus [9]) of 66%.

In the case of `COc1ccc(CCNC2CCCC(C(C#N)(c3ccc(OC)c(OC)c3)C(C)C)C2)cc1OC` (stereo in doubt; 7c), the ED30 (Cavia porcellus [2]) is reported as 1400 nM, the Inhibition (Cavia porcellus [7]) is reported as 40% and the Change (Cavia porcellus [8]) is reported as 70%. For the same molecule, the ED50 (Cavia porcellus [5]) was 660 nM and the Change (Cavia porcellus [9]) was 64%.

Work on `COc1ccc(CCNC2CCCC(C(C#N)(c3ccc(OC)c(OC)c3)C(C)C)C2)cc1OC` (stereo in doubt; 7d) yielded an ED30 (Cavia porcellus [2]) of 370 nM, an Inhibition (Cavia porcellus [7]) of 56% and a Change (Cavia porcellus [8]) of 83%. The ED50 (Cavia porcellus [5]) was 1100 nM and the Change (Cavia porcellus [9]) was 84%.
